EBV gp42 inh = EBV gp42 inhibition; Q1HVG2; Fluorescence polarization binding assay, mP read-out; inhibition, % (tested at 21.74 µM); 220,000 tested, 0.42% active; AID 1085; in the data active = inhibition above about 50%
Target sequence (Q1HVG2 whole entry, looked up): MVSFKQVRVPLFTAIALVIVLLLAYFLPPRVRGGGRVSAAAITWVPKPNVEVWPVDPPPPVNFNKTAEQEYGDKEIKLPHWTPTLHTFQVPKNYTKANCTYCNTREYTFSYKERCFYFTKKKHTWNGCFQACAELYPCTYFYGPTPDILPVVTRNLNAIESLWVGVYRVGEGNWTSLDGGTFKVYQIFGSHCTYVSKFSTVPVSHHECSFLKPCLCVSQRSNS
Mcl1 Bid PPI = Mcl-1/Bid interaction inhibition; Q07820; TR-FRET Mcl-1/Bid-Dy647 peptide binding, 1536-well; inhibition, % at 21.7 µM; 220,000 tested, 0.97% active;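 active = compounds that cut the binding signal by more than half at the single screening dose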;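 note: His-tagged Mcl-1 with europium anti-His antibody binding Bid BH3 peptide; 0% = Mcl-1 plus peptide wells and 100% = peptide-only wells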
Mcl-1 Bim block = human Bim-Mcl-1 interaction inhibition; Bead-based flow cytometry, Bim peptide-Mcl-1 binding; inhibition, % at 10 µM; AID 1009; 190,000 tested, 0.1% active; in the data active = inhibition above about 40%;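 note: 0% = no compound tracer wells and 100% = peptide blocker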
MCL1 BIM primary = inhibitors of human MCL1 binding to BIM-BH3 peptide; 320,000 tested, 0.68% active; GST-MCL1 / FITC-Bim-BH3 fluorescence polarization; inhibition, % at 10.9 µM; Q07820;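 active = inhibition above the mean inhibition of all tested compounds plus 3 SD, set per campaign, cut at about 40% in these data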;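 note: 0% = DMSO wells and 100% = unlabeled Bim-BH3 peptide control; higher means more loss of mP so more displacement of Bim peptide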
Mcl1-Noxa inh = Mcl-1/Noxa interaction inhibition; TR-FRET Mcl-1/Noxa peptide binding, 2 h; inhibition, % at 21.7 µM; 220,000 tested, 1.5% active;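 active = compounds that cut the protein-peptide binding signal by more than 50% relative to plate controls in a single-dose test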;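 note: His-tagged Mcl-1 with rhodamine Noxa BH3 peptide and terbium anti-His antibody; 0% = Mcl-1 plus Noxa peptide wells and 100% = peptide-only wells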
RBBP9 inh = human RBBP9 hydrolase inhibition; O75884; recombinant RBBP9, FP-Rh probe fluorescence polarization; inhibition, % at 7.94 µM; 220,000 tested, 0.2% active; AID 1515;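 active = inhibition above the campaign mean of all tested compounds plus 3 SD, cut at about 14% in these data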;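 note: plate controls were DMSO wells with RBBP9 for no effect and wells lacking RBBP9 protein for full effect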
Target sequence (O75884 whole entry, looked up): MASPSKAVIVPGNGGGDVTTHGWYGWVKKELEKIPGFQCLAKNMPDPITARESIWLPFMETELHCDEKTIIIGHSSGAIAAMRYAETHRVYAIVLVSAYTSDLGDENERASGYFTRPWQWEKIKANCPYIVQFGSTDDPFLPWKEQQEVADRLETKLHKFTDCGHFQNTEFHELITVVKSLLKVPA
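Controls: DMSO-treated enzyme wells and wells lacking RBBP9 | Material: RBBP9 protein | Technique: Fluorescence polarization | Replication: Single well per compound, no replicates | Buffer or medium: Tris-NaCl-Pluronic buffer, pH 8.0 | Timing: 30 min compound preincubation, 45 min probe labeling, 25 °C | Read-out basis: Percent inhibition from mP, scaled between DMSO and no-protein wells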
* marks the source's active call; other numbers are inactive results; . = no result shown. This is a sample that favours compounds with a hit; in the whole collection about 2.2% have one here.

SMILES	EBV gp42 inh	Mcl1 Bid PPI	Mcl-1 Bim block	MCL1 BIM primary	Mcl1-Noxa inh	RBBP9 inh
O=C(O)/C=C\C(=O)N1CCc2ccccc21	3.8	93.5*	-3.0	-2.7	18.0	-5.1
Cc1ccc(NC(=O)CCSCCc2ccccn2)cc1	-11.7	-41.8	0.0	-0.9	13.4	-8.8
COc1ccc(NS(=O)(=O)c2ccc(N3CCCC3)c(NC(=S)Nc3cccc(S(=O)(=O)N(C)C)c3)c2)cc1	-42.6	-17.4	-8.0	4.6	62.2*	-12.6
Cc1ccc(/C=C2\Oc3c(ccc(O)c3CN3CCN(C)CC3)C2=O)cc1	-43.6	-0.1	0.0	42.0*	-12.9	5.8
CC1(C)CC(=O)C(C(c2cccnc2)C2C(=O)CC(C)(C)CC2=O)C(=O)C1	-20.0	69.4*	-30.0	9.6	-4.6	-5.9
N#Cc1cccc(NC(=O)COC(=O)Cn2nc(-c3ccccc3)oc2=O)c1	.	.	.	9.6	.	.
CCCSc1cc(NCCOC(C)=O)c([N+](=O)[O-])c2nonc12	1.9	-11.8	-3.0	4.6	-0.9	-1.8
C=C(C)C(=O)Nc1cccc(C2=NOC3(C2)C[C@H](C(N)=O)N(C(=O)/C=C/C)C3)c1 (some centres not stated)	-15.9	-54.2	.	-26.5	76.1*	.
CCOc1ccc(/C=C/[N+](=O)[O-])c2ccccc12	-3.2	45.3	0.0	6.9	76.3*	-0.6
CC(=O)c1c(C)n(CCc2ccc(Cl)cc2)c2ccc(O)cc12	.	.	.	14.0	.	.
CC1(C)CC(=O)C2=C(C1)N(Cc1ccco1)C(=O)C2(NC(=O)c1cccnc1)C(F)(F)F (configuration not stated)	-13.5	4.7	-3.0	-2.5	7.0	-6.7
Oc1ccccc1CN1CCCC(N2CCc3ccccc3C2)C1 (configuration not stated)	.	.	.	-5.0	.	.
Oc1ccc(Cl)cc1N=Nc1ccccc1	.	.	.	5.0	.	.
N#CC1=C(N)C(C#N)(C#N)[C@H](c2cccnc2)[C@H]2CN(C(=O)OCc3ccccc3)CC=C12	4.0	-14.2	-3.0	12.3	-2.0	-9.2
COc1ccc2[nH]c3c(c2c1)CCn1c-3nc2sc(C(=O)Nc3ccccc3)c(C)c2c1=O	-28.9	75.0*	0.0	.	53.5*	-1.4
CCCCCOc1ccc(C(=O)NCCC(=O)NCCCC(=O)OCC)cc1	-21.8	-8.6	.	-5.3	1.2	-4.6
COc1cccc(C2(O)C(=O)Nc3ccccc32)c1 (configuration not stated)	.	.	.	-4.7	.	.
O=C(CN1CCN(c2ccccc2)CC1)NC(=O)NCc1ccco1	-10.0	-14.8	-1.0	8.1	15.8	2.5
CCOC(=O)CSC1=NC(=O)/C(=C\c2ccc(OC(C)=O)cc2)S1	0.9	29.1	2.0	9.7	59.8*	-9.2
COc1ccc(-c2[nH]ncc2CNCCn2cccn2)c(F)c1	-7.4	-59.1	2.0	1.5	6.8	2.1
Nc1ccc2nc(-c3ccc(Cl)cc3)[nH]c2c1	-10.7	-78.0	0.0	-0.1	84.7*	.
COc1cc(CCC(=O)OCC(=O)Nc2ccc(F)c(F)c2)cc(OC)c1OC	.	.	.	-0.8	.	.
CC(=O)c1cc(C#N)c(NCCCN(C)C)nc1C	-7.3	55.8*	3.0	1.6	3.2	-6.2
COc1ccc(OC)c([N+](=O)[O-])c1C(N)=O	2.6	-45.1	0.0	18.8	55.6*	5.7
O=C(O)CC12CSc3[nH]c(=O)sc3C1c1ccccc1OC2=O (configuration not stated)	-8.2	66.0*	0.0	6.6	-4.3	5.0
SMILES	EBV gp42 inh	Mcl1 Bid PPI	Mcl-1 Bim block	MCL1 BIM primary	Mcl1-Noxa inh	RBBP9 inh
Cc1ccc(N=C2NC(=O)S/C2=C\c2ccco2)cc1	-2.1	48.3	0.0	25.9	83.0*	-1.1
COc1ccc2[nH]c(=O)c(CN(C(=O)NC3CCCCC3)C3CCCCC3)cc2c1	-5.3	11.5	2.0	5.5	-1.1	-3.2
CC1CC1C(=O)N1CCN(S(=O)(=O)c2cc(C(F)(F)F)cc(C(F)(F)F)c2)CC1 (configuration not stated)	.	.	.	-5.1	.	.
COc1ccc(-c2[nH]c(-c3ccc(C(=O)O)cc3)nc2-c2ccccc2)cc1	4.5	-37.3	0.0	6.9	-2.7	-7.4
COc1ccc(C(=O)NC2(C(F)(F)F)C(=O)N(Cc3ccco3)C3=C2C(=O)CC(C)(C)C3)cc1OC (configuration not stated)	77.3*	-2.5	-1.0	-3.0	-2.4	-10.4
COc1ccc(N(Cc2cc3cc(OC)ccc3[nH]c2=O)C(=O)C2CCCO2)cc1 (configuration not stated)	-5.5	-11.8	-1.0	1.1	10.8	0.6
CC1=CC(=C(C#N)c2nc3ccccc3s2)C=C(C)N1c1ccc(F)cc1	179.9*	-25.4	-11.0	-7.9	3.8	-2.0
CC(C)Oc1ccc(C(=O)Nc2ccc3c(c2)n(C)c(=O)n3C)cc1	.	.	.	0.1	.	.
Cc1cc(-c2nnc3n2N=C(c2ccc(-c4ccccc4)cc2)CS3)n[nH]1	-11.7	6.6	7.0	-1.7	4.4	-14.6
N#CC1=C(N)N2C(=C(C#N)C1c1ccccc1)Sc1ccccc12 (configuration not stated)	90.2*	-8.9	-2.0	-3.0	5.9	0.1
Cc1cccc(C)c1NC(=O)CSc1nc(COc2ccccc2)nc2ccccc12	-19.1	58.6*	10.0	28.0	-0.1	-2.0
CCCOc1ccc(C(=O)Nc2ccc(N(C)C)cc2)cc1	-20.8	-27.4	4.0	7.3	81.3*	-0.4
Cc1ccc(-c2nc(N/N=C/c3cccc([N+](=O)[O-])c3)c3ccccc3n2)cc1	-23.1	60.3*	-2.0	8.5	54.2*	-4.5
O=C1N=c2ccccc2=C1c1c(O)n(-c2cccc(F)c2)[nH]c1=O	19.7	72.7*	-10.0	22.8	102.3*	-13.3
Cc1ccccc1-n1nnnc1SCC(=O)c1c(N)n(C)c(=O)n(C)c1=O	-23.4	-39.7	.	-11.5	54.0*	2.6
CN1CCN(c2oc(-c3ccccc3)nc2S(=O)(=O)c2ccc(Br)cc2)CC1	.	.	.	-0.1	.	.
CCOC(=O)CC(=O)Nc1ccn[nH]1	-12.8	-1.1	.	-6.8	54.8*	-1.7
CSc1nc(SCC(=O)NCc2ccco2)c2c3c(sc2n1)CN(C)CC3	9.4	33.8	2.0	29.7	83.7*	-4.6
COc1ccc(N(CCCN2C(=O)c3cccc4cccc(c34)C2=O)C(=O)c2ccncc2)cc1	-18.0	-17.6	-3.0	1.8	1.1	-0.9
CCOc1cc2c(cc1OCC)CN(C(=O)c1cccc(S(=O)(=O)N3CCCC3)c1)CC2	.	.	.	-2.4	.	.

Assay outcomes (PubChem)
